This is an account of results in ChEMBL document CHEMBL5653605, “Reduced VEGF production, angiogenesis, and vascular regrowth contribute to the antitumor properties of dual mTORC1/mTORC2 inhibitors” (Cancer Res, 2011).

SMILES strings stand for the structures. The source made the active and inactive calls. No cut-off for these calls is given here.

Test [1] addresses Serine/threonine-protein kinase mTOR (Homo sapiens, UniProt P42345). Put plainly: Inhibition of mTOR (unknown origin).
In test [2] the target is Phosphatidylinositol 4,5-bisphosphate 3-kinase catalytic subunit gamma isoform (Homo sapiens, UniProt P48736). Description: Inhibition of PI3Kgamma (unknown origin) in presence of ATP by HTRF assay. The essentials:
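PI3K activity by HTRF assay at […] ATP.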

Test [3] has as its target Eukaryotic translation initiation factor 4E-binding protein 1 (Homo sapiens) (UniProt Q13541). Put plainly: Inhibition of 4E-BP1 phosphorylation at Ser 37/46 residues in serum deprived/insulin stimulated human OVCAR-3 cells harboring PTEN and wild type PI3K preincubated for 2 hrs followed by insulin stimulation and measured immediately by Western blot analysis. The class given is cell-based. The conditions noted are these: dose 0.001-10 µM. (Immunoblotting shows a protein as a band on a membrane.)

The subject of the next test is OVCAR-3. Put plainly: Inhibition of S6K phosphorylation at 235/236 residues in serum deprived/insulin stimulated human OVCAR-3 cells harboring PTEN and wild type PI3K at 0.001 to 10 uM preincubated for 2 hrs followed by insulin stimulation and measured immediately by Western blot analysis. The format is cell-based. Conditions: dose 0.001-10 µM.
For test [4], the system named is Pancreatic islet cell carcinoma. Put plainly: Antitumor activity against pancreatic islet cell carcinoma in RIP-Tag2 mouse assessed as reduction in VEGF production by measuring reduction in fluorescence in entire tumor at 75 mg/kg, po bid administered via gavage and measured after 1 day by immunohistochemical staining based confocal microscopic analysis relative to control. The format is functional. Also on record: scale not given: the % may be the effect or the level left. In a few lines:
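Treatment began in RIP-Tag2 mice at 9–10 weeks: 75 mg/kg gavage BID for 1, 4 or 7 days, or 20 mg/kg ip QD for 7 days; vehicle Labrifil or water. Tissue fixed by vascular perfusion and 60–80 µm sections stained for VEGF with CD31. VEGF fluorescence intensity measured over whole tumor, tumor cells, or tumor vessels. 3–8 mice/group; ANOVA, Fisher PLSD.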

The next test has as its target Ephrin type-A receptor 2 (Homo sapiens, UniProt P29317). Put plainly: Inhibition of EphA2 phosphorylation (unknown origin) by cell based assay.
In test [5] the target is Proto-oncogene tyrosine-protein kinase receptor Ret (Homo sapiens) (UniProt P07949). Description: Inhibition of RET (unknown origin) at 3 uM by Ambit Kinomescan assay relative to control.
Sequence of Proto-oncogene tyrosine-protein kinase receptor Ret (Homo sapiens) (P07949 whole entry): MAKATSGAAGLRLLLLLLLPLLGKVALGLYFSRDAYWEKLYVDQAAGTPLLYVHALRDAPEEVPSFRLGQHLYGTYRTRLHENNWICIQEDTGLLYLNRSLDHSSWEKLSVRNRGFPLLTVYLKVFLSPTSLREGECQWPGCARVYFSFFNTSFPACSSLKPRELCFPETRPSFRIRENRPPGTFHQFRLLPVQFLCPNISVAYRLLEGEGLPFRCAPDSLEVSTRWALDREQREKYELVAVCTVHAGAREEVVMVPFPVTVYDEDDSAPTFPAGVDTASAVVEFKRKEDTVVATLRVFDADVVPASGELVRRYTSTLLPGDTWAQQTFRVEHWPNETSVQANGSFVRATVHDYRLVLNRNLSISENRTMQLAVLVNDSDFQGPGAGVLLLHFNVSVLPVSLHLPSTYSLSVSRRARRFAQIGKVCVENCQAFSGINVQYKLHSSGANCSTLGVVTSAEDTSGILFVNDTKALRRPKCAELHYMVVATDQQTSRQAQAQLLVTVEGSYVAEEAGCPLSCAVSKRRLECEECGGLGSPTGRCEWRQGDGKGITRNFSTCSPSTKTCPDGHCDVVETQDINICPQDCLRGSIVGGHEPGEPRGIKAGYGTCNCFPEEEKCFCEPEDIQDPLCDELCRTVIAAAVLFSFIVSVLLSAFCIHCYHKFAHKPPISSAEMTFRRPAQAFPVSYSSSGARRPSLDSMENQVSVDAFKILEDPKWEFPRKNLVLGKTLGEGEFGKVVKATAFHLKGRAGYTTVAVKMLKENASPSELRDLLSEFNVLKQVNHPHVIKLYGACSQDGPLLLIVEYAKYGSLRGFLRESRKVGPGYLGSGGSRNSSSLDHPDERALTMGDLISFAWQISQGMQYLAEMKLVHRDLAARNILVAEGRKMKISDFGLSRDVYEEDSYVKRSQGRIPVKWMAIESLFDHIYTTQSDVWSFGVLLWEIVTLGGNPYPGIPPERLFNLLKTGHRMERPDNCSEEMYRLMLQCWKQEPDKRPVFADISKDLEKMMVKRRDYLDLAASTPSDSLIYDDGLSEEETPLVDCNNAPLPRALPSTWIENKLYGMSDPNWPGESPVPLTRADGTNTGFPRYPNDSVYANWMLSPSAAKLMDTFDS

Sequence of Ephrin type-A receptor 2 (P29317 whole entry): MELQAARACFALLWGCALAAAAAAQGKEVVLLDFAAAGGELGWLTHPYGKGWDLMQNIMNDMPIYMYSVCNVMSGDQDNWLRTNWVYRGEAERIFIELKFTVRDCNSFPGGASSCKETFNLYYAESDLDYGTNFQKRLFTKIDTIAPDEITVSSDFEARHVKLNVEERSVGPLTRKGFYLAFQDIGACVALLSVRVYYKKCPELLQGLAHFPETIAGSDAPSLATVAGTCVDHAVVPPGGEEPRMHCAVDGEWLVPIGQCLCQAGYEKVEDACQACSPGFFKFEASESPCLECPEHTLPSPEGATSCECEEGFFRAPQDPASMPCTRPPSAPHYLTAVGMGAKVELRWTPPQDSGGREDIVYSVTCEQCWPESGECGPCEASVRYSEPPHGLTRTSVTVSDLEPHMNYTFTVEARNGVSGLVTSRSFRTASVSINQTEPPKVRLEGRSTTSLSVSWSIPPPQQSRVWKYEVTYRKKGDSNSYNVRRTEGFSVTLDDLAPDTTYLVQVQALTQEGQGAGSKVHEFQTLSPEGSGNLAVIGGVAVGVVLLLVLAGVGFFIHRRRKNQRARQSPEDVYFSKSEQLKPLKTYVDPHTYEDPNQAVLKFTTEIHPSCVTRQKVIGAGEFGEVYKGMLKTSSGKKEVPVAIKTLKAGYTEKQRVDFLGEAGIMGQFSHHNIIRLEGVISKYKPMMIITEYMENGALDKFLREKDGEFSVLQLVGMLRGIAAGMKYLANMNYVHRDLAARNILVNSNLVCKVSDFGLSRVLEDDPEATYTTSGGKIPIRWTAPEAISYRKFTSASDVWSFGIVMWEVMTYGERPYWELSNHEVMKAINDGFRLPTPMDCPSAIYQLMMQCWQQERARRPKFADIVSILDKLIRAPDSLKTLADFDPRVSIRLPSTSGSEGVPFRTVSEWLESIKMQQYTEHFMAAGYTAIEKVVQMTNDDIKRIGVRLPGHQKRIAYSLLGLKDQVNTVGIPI
Sequence of Eukaryotic translation initiation factor 4E-binding protein 1 (Homo sapiens) (Q13541 whole entry): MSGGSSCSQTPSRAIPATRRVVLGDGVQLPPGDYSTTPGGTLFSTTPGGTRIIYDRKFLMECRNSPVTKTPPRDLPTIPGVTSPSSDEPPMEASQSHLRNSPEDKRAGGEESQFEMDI
Sequence of Phosphatidylinositol 4,5-bisphosphate 3-kinase catalytic subunit gamma isoform (P48736 whole entry, canonical isoform): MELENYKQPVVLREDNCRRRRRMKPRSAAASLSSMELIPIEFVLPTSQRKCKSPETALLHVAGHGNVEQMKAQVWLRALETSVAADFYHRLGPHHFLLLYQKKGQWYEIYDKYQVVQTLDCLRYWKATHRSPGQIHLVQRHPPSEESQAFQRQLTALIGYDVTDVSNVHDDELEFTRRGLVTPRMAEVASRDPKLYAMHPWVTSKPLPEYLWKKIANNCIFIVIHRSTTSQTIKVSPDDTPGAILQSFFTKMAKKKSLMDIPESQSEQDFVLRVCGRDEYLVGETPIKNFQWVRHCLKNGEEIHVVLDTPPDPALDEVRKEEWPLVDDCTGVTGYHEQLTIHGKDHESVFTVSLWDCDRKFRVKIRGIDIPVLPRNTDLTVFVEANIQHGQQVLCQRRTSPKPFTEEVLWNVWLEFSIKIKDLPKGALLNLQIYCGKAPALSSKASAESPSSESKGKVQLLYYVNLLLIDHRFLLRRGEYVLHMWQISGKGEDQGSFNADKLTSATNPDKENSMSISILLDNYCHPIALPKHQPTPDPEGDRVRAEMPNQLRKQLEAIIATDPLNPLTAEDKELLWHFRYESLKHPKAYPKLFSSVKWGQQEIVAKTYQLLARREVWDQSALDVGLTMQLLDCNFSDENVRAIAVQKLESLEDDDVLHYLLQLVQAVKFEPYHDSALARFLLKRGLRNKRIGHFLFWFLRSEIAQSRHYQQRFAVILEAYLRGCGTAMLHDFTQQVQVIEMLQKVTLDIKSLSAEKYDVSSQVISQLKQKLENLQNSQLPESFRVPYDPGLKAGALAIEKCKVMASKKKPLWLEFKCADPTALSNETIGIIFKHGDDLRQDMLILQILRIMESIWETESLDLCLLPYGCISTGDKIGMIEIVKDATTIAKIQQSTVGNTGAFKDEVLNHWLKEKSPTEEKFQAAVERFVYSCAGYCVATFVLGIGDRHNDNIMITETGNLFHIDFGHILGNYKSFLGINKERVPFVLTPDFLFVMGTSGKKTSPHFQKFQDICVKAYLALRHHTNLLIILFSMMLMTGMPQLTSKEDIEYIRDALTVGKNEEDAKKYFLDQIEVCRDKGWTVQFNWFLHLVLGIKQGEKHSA

As for `Nc1nccn2c1c(-c1cc3cccc(Cl)c3[nH]1)nc2[C@H]1CC[C@H](C(=O)O)CC1`, the IC50 was 11 nM in test [1], 460 nM in test [2] and over 40000 nM on Ephrin type-A receptor 2. The inhibition result in test [3] was “Dose-Dependent Effect”; in test [5], over 90%. In the test on OVCAR-3, the inhibition entry is “Active”. Further, the Activity in test [4] came out at 12%.

As a reminder, the IC50 is the concentration that gives 50% inhibition. As a reminder, the inhibition is the drop in the measured response relative to a control, in per cent.
